Bioassay records (PubChem)
dFosB act: activators of mouse delta FosB homodimer | P13346 | purified delta FosB, TAMRA-CDK5 oligo fluorescence polarization; percent of positive-control signal above neutral wells | activation, % at 25 µM | 0.99% of 340,000 active | AID 493131;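 active means mean activation above about 17%, with every replicate also reaching it, limit read from the data, passing the limit was not always enough; inconclusive means only one of the two conditions met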
AF4-AF9 inh: inhibitors of human MLL-AF4/AF9 interaction | P42568 | AlphaScreen, biotin-AF4 peptide binding to FLAG-AF9 | inhibition, % at 10 µM | 0.47% of 350,000 active | AID 651704;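 active means every replicate reaching a set inhibition limit, whatever the replicate mean, cut at about 25% in these data; inconclusive means mean inhibition reaches that limit but some replicates miss it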;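 further: 0% = plate neutral control median and 100% = total signal loss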
RAD54 inh: RAD54 (human) branch migration inhibition; Q92698; RAD54 Holliday junction branch migration, FAM/BHQ fluorescence; inhibition, % at 10.4 µM; 0.14% of 360,000 active;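 active means mean normalized replicate activity at least 40 and at least half of replicates scoring 40 or more; inconclusive means only one of the two criteria met; inactive means mean below 40 and under half of replicates reaching 40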;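 further: 0% = median of neutral control wells and 100% = median of positive control wells; inhibitors cause a drop in the FAM fluorescence signal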
S100A4 MyoIIA: S100A4-myosin IIA interaction inhibition; AID 652163; P26447; 0.14% of 360,000 active; inhibition, % at 10.7 µM; S100A4/TAMRA-MyoIIA peptide fluorescence polarization;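 active means mean inhibition of at least 70% across replicates, with every replicate also reaching that level; inconclusive means mean inhibition reaches 70% but some replicates fall short; inactive means mean inhibition below 70%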
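assay system = human S100A4 monomer with TAMRA-labelled myosin IIA peptide | also added = labelled myosin peptide probe, 5 nM | incubation = 5 min between mix addition and reading | control set = DMSO and TFP controls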
RAD52 inh: blocks human RAD52 DNA annealing | P43351 | recombinant RAD52 DNA annealing, FRET fluorescence | inhibition, % at 18.7 µM | 0.46% of 360,000 active;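 active means every replicate showing at least 50% inhibition; inconclusive means mean inhibition at least 50% but not in every replicate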
Target sequence (P43351 whole entry, looked up): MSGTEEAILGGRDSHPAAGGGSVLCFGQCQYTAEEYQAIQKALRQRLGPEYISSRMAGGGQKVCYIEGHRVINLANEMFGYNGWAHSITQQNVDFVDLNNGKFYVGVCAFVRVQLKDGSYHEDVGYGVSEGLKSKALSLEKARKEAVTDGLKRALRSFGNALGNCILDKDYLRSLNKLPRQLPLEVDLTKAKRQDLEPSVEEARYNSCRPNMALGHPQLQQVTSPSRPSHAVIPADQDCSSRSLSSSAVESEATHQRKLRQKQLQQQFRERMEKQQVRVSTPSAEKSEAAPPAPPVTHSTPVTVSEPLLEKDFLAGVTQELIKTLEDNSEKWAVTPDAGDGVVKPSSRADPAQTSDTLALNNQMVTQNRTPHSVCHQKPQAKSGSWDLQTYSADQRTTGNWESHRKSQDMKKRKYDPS
DNA binding: DNA binding artifact in Rad54 counter-screen; shares compounds with RAD54 inh; Acridine orange-DNA displacement, fluorescence polarization, 20 min; AC50, µM (titrated, usually from 35 µM), inactives show at the top dose activity change, negative = DNA binding; 8% of 460 active; AID 651673;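 active means signal drop giving an AC50 within twice the top valid tested concentration of each sample, actives reach about 35 µM in these data; inactive means activity opposite to expected, plus the rest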;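 further: polarization loss reports compound binding to salmon sperm DNA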
RAD52 DNA ctr: binds DNA, flagging false RAD52 inhibitor hits; shares compounds with RAD52 inh; Salmon sperm DNA/acridine orange FP displacement, DNA binding; AC50, µM; 8% of 1,000 active;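 active means fitted half-maximal concentration for signal loss at or below twice the highest dose tested, in every separate run, actives reach about 64 µM in these data; inconclusive means runs disagree, or flat partial signal loss, or poor fit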
* = called active by the depositor; i = inactive; ? = inconclusive; / = no result shown. In the library only some 1.5% were active in any assay of this set; here they are far more common.

SMILES	dFosB act	AF4-AF9 inh	RAD54 inh	S100A4 MyoIIA	RAD52 inh	DNA binding	RAD52 DNA ctr
COc1ccc(OC)c(Nc2nc(NCCCN(C)C)nc(N)c2[N+](=O)[O-])c1	24.3*	11.2	74.0*	2.4	95.0*	-21.2%	i
CCCCN(CC)CCCNC(=O)c1cc2c(-c3ccc(OC)c(OC)c3)nn(C)c2s1	37.4*	4.7	91.0*	-4.6	93.7*	-12.5%	i
Cc1cc(-c2cc(NC=O)c3ncc(-c4cccc(C(=O)NCCN(C)C)c4)n3c2)cc(C)c1O	/	21.3	62.0*	4.9	91.8*	-4.2%	i
CN(C)CC(=O)Nc1ccc2c(c1)[C@H]1C[C@@H](CC(=O)N(C)C)O[C@H](CO)[C@H]1O2	/	-1.7	1.6	-25.6	0.3	/	/
Cc1ccc(S(=O)(=O)Nc2ccc3c(c2)CC(=O)N([C@@H](C)CO)C[C@@H](C)[C@H](CN(C)CC2CC2)O3)cc1	/	2.0	3.4	-14.2	12.2	/	/
COCCN(C(=O)COC(=O)CCc1ccccc1OC)c1c(N)n(Cc2ccccc2)c(=O)[nH]c1=O	-7.8	-3.3	-0.7	-4.3	-13.6	/	/
Cn1nc(C(=O)Nc2ccc(Cl)cc2)cc1C(=O)Nc1ccc(Cl)cc1	8.3	3.9	-4.0	5.3	-4.2	/	/
O=C(NCC[C@H]1CC[C@H](NC(=O)C2CCCCC2)[C@@H](CO)O1)c1ccc(F)cc1	/	-0.7	-4.9	-18.3	-6.2	/	/
CCOC(=O)c1cnc2ccc(OCC)cc2c1NCCCN1CCOCC1	1.8	1.2	100.8*	-2.2	70.3*	-4.0%	i
CN(C)CCNC(=O)c1cccc(-c2cnc3c(NC=O)cc(-c4ccccc4F)cn23)c1	/	13.4	63.0*	-2.0	96.4*	5.6%	i
COC(=O)Nc1nnc(CC(=O)Nc2ccccc2C)s1	1.2	/	6.6	/	/	/	/
C[C@H](CO)N1C[C@H](C)[C@H](CN(C)C(=O)C2CC2)Oc2ncc(C#CC3CCCC3)cc2C1=O	/	-3.1	3.3	1.4	-4.5	/	/
CCOc1ccc(NC(=O)CCC(=O)NNC(=O)COc2ccc(C)cc2)cc1	-4.8	-0.2	/	1.4	-3.3	/	/
CCN(CC)CCCNC(=O)c1cc2c(-c3cccc(OC)c3)nn(C)c2s1	-42.2	4.2	72.7*	-2.3	91.5*	i	i
CCN(CC)CCN(C(=O)C1=COCCO1)c1nc2c(OC)ccc(OC)c2s1	9.9	5.1	77.4*	-0.9	88.1*	10.3%	i
O=C(C[C@@H]1CC[C@H]2[C@@H](COC[C@@H](O)CN2C(=O)C2CC2)O1)NCc1ccncc1	/	-3.4	9.5	3.4	0.9	/	/
CC1CCCN(CCCNC(=O)c2cc3c(Cl)nc4ccccc4c3s2)C1 (stereo unspecified)	-62.5	7.8	92.0*	-3.6	66.8*	-6.7%	39.4µM*
COc1ccc(OC)c2sc(N(CCN(C)C)C(=O)c3ccc4ccccc4c3)nc12	30.4*	27.9*	69.2*	2.5	93.2*	4.9%	i
CN(C)CCNC(=O)c1cccc(-c2cnc3c(NC=O)cc(-c4ccc(C(=O)N5CCOCC5)cc4)cn23)c1	/	4.9	?	2.7	62.6*	-5.2%	i
CCCC(=O)Nc1ccccc1-c1nnn(CC(=O)Nc2ccc(OC)cc2)n1	10.5	/	5.8	/	/	/	/
COc1ccc(OC)c(Nc2nc(NCCO)c3ccccc3n2)c1	30.8*	17.7	94.3*	-3.6	87.8*	-8.8%	i
COc1cc2ccccc2cc1C(=O)N(CCN(C)C)c1nc2c(OC)ccc(OC)c2s1	?	50.1*	60.1*	5.7	94.3*	-4.7%	i
COc1ccc(-c2cc(NC=O)c3ncc(-c4cccc(C(=O)NCCN(C)C)c4)n3c2)cn1	/	8.5	94.6*	-9.9	81.0*	-10.8%	i
COc1cc(-c2cnc3c(NC=O)cc(-c4cccc(C(=O)NCCN(C)C)c4)cn23)cc(OC)c1OC	/	20.7	101.5*	-0.6	93.2*	-2.1%	i
CCNC(=O)Nc1ccc2c(c1)C(=O)N(C)[C@H]1CC[C@H](CC(=O)NC3CCCCC3)O[C@H]1CO2	/	-3.1	2.4	5.0	0.0	/	/
